For one data set, the species on record is Sus scrofa. Kind of data set: Inhibition of porcine brain alpha/beta tubulin polymerization at 5 uM measured every 20 sec by microplate reader analysis.
Data set [1] in a line: Growth inhibition of human MCF7/Topo cells after 24 hrs by MTT assay. It is filed as functional, cell-based. Put shortly: (§1)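 Cells seeded at 5000/well (Ea.hy926 10,000/well) and exposed for 24 h to dilution series of 100 µM–5 pM, with DMSO as solvent control. MTT (0.5 mg/mL final) for 2 h. Formazan dissolved in SDS/acetic acid/DMSO and read at 570 nm against a 630 nm background. Viability taken relative to DMSO controls; IC50 from dose–response curves, mean of four independent experiments.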
In general terms: Tetrazolium assays rely on reduction of a dye to a coloured formazan, in cell work by metabolically active cells.

The test system of data set [2] is HT-29. The data set is described as follows: Growth inhibition of combretastatin A-4 resistant human HT-29 cells after 72 hrs by MTT assay. Type of data set: functional, cell-based. Particulars: HT-29, 72 h. The procedure, abridged:
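5000 cells/well exposed for 72 h to dilution series of 100 µM–5 pM, with DMSO as solvent control. MTT 0.5 mg/mL final for 2 h, absorbance at 570/630 nm. Percentage viable cells taken versus DMSO controls; IC50 from dose–response curves, mean of four independent experiments.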

Data set [3] relates to HT-29. The data set is described as follows: Growth inhibition of combretastatin A-4 resistant human HT-29 cells after 24 hrs by MTT assay. It is filed as functional, cell-based. Conditions: HT-29, 24 h. Put shortly: as §1
Data set [4] in a line: Growth inhibition of human HCT116 cells expressing wild type p53 after 72 hrs by MTT assay. Type of data set: functional, cell-based. Conditions: HCT-116, 72 h. Put shortly: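 HCT-116 cells, p53 wild-type or p53-/-, seeded at 5000/well and treated 72 h with dilution series (100 µM–5 pM) or DMSO. MTT 0.5 mg/mL for 2 h, absorbance at 570/630 nm. Viability relative to DMSO controls; IC50 from dose–response curves, mean of three independent experiments ± S.D.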

Data set [5] is described as follows: Growth inhibition of primary chicken fibroblasts after 48 hrs by MTT assay. Type of data set: cell-based. Conditions: Gallus gallus, Fibroblast. The procedure, abridged: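 Chicken heart fibroblasts explanted from 10-day-old embryos, seeded at 10,000/well; cardiomyocytes seeded at 20,000/well. Dilution series given for 48 h, DMSO as control. MTT 0.5 mg/mL for 2 h, absorbance at 570/630 nm. Viability versus DMSO controls; IC50 from dose–response curves, mean of three independent experiments.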

Data set [6] has as its system HT-29. The data set is described as follows: Cell cycle arrest in combretastatin A-4 resistant human HT-29 cells assessed as mitotic cells at 50 nM after 24 hrs by propidium iodide/immuno-staining method (reference value: 3.1 to 3.2%). It is filed as functional.
Data set [7] deals with HT-29. The data set is described as follows: Cell cycle arrest in combretastatin A-4 resistant human HT-29 cells assessed as accumulation at G2 phase at 50 nM after 24 hrs by propidium iodide staining-based flow cytometry (reference value: 15.6 +/- 0.1%). It is filed as functional. In general terms: A flow cytometer gives signals particle by particle.
Data set [8] in a line: Cell cycle arrest in human 518A2 cells assessed as G2/M index ratio at 100 nM after 24 hrs by propidium iodide staining-based flow cytometry relative to control. It is filed as functional.
The nature of data set [9]: Cell cycle arrest in human HCT116 cells expressing wild type p53 assessed as G2/M index ratio at 50 nM after 24 hrs by propidium iodide staining-based flow cytometry relative to control. Conditions: HCT-116. It is filed as functional.
The subject of another data set is EA.hy 926. Kind of data set: Antivascular activity in human EAhy926 cells assessed as disruption of preformed blood vessel lke network at 250 nM after 16 hrs by matrigel based tube formation assay. Type of data set: functional, cell-based. Put shortly:
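Ea.hy926 cells (100,000/well) were seeded on Matrigel-coated coverslips and allowed 12 h to form vessel-like networks. Test agent (CA-4 100 nM; indoles 250 nM) or DMSO was then added for 16 h, and networks were documented by light microscopy. Viability was checked by 2 h MTT (0.5 mg/mL) relative to DMSO controls.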

Data set [10] in a line: Cytotoxicity against fertilized white leghorn chicken embryos in CAM model assessed as lethality at 5 nmol after 24 hrs relative to control. It is filed as organism-based, Gallus gallus. Conditions: in vivo. Put shortly:
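Day-5 fertilized eggs (37 °C, 50-60% humidity) windowed, with 6 mm silicon rings placed on CAM vessels and incubated a further 24 h. Compound diluted to 500 µM in PBS and pipetted inside the ring (10 µL = 5 nmol); DMSO control. Vessel changes documented by stereomicroscopy at 0, 12 and 24 h.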

Data set [11] relates to HT-29. Kind of data set: Induction of apoptosis in combretastatin A-4 resistant human HT-29 cells xenografted in fertilized white leghorn chicken egg chorioallantoic membrane at 5 nmol after 24 hrs by hematoxylin and eosin staining based stereomicroscopic analysis. It is filed as functional, cell-based. Put shortly:
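Pellets of 1×10^6 HT-29 cells in matrigel/serum-free RPMI placed on the CAM of fertilized eggs for 48 h. Then 5 nmol (100 µL of 50 µM in PBS) applied outside a silicon ring around the pellet; DMSO as control. Imaged by stereomicroscopy after 24 h. Micro-xenografts then explanted, formalin-fixed, paraffin-embedded and HE-stained.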
A general note: A xenograft is tissue or cells of one species grown in another, often human tumour cells in immunodeficient mice.

For data set [12], the system named is 1411HP. Kind of data set: Vascular disrupting activity against multidrug resistant human 1411HP cells xenografted in athymic nude mouse assessed as disruption of blood vessel at 100 mg/kg, ip after 24 hrs by hematoxylin and eosin staining based microscopic analysis. Type of data set: functional, organism-based. The procedure, abridged: (§2)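 Athymic nude mice carried subcutaneous flank xenografts from 8 million cells. A single intraperitoneal dose of 100 mg/kg was given. After 24 h tumors were explanted, fixed in 5% formalin, paraffin-embedded and HE-stained for microscopic examination of vessels, hemorrhage and necrosis.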

In data set [13] the test system is 1411HP. Kind of data set: Vascular disrupting activity against multidrug resistant human 1411HP cells xenografted in athymic nude mouse assessed as hemorrhage at 100 mg/kg, ip after 24 hrs by hematoxylin and eosin staining based microscopic analysis. Type of data set: functional, organism-based. The procedure, abridged:
as §2

The test system of data set [14] is 1411HP. Kind of data set: Vascular disrupting activity against multidrug resistant human 1411HP cells xenografted in athymic nude mouse assessed as tumor necrosis at 100 mg/kg, ip after 24 hrs by hematoxylin and eosin staining based microscopic analysis. Type of data set: functional, organism-based. Put shortly: as §2
The test system of a further data set is A2780cisR. Kind of data set: Vascular disrupting activity against human A2780cis cells xenografted in athymic nude mouse assessed as disruption of blood vessel at 100 mg/kg, ip after 24 hrs by hematoxylin and eosin staining based microscopic analysis. Type of data set: functional, organism-based. The procedure, abridged:
as §2

In the next data set the test system is 518A2. The data set is described as follows: Effect on microtubule structure in human 518A2 cells at 100 nM incubated for 24 hrs by DAPI staining based immunofluorescence microscopic analysis. It is filed as cell-based. The procedure, abridged: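 518A2 cells (25,000/well) on coverslips treated 24 h with 100 nM. Cells fixed in 4% formaldehyde, permeabilized and blocked (Triton X-100/BSA). Stained with mouse anti-alpha-tubulin (37 °C, 1 h) and AlexaFluor-488 secondary; nuclei counterstained with DAPI (1 µg/mL). Imaged by fluorescence microscopy at 400×.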

For data set [15], the system named is Chorioallantoic membrane. Kind of data set: Antivascular activity in fertilized white leghorn chicken egg chorioallantoic membrane assessed as disruption of preformed blood vessel at 5 nmol after 12 hrs by stereomicroscopic analysis. Conditions: Gallus gallus. Type of data set: functional, tissue-based. Put shortly: (§3)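 Fertilized white leghorn SPF eggs were incubated to day 5 at 37 °C and 50–60% humidity. A shell window was cut, 6 mm silicon rings were placed on developing CAM vessels, and eggs were incubated another 24 h. Compound (500 μM in PBS; 10 μL = 5 nmol, 20 μL = 10 nmol) or DMSO was pipetted inside the ring. Vessel changes were imaged by stereomicroscope at 0, 12 and 24 h.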

Data set [16] relates to Chorioallantoic membrane. Kind of data set: Antivascular activity in fertilized white leghorn chicken egg chorioallantoic membrane assessed as blood vessel hemorrhage at 5 nmol after 12 hrs by stereomicroscopic analysis. Type of data set: functional, tissue-based. Conditions: Gallus gallus. The procedure, abridged: as §3
A short description of data set [17]: Cytotoxicity against fertilized white leghorn chicken embryos in CAM model assessed as lethality at 2.5 nmol after 24 hrs relative to control. It is filed as organism-based, Gallus gallus. Conditions: in vivo.

This note sets out measurements from ChEMBL document CHEMBL3822382 (Eur J Med Chem, 2016).

The source made the active and inactive calls. No cut-off for these calls is given here.

As usually defined, the IC50 is the concentration that gives 50% inhibition. Broadly, the mortality is the percentage killed.

With `COc1cc(-c2ncn(C)c2-c2ccc3c(c2)c(Cl)cn3C)cc(Br)c1OC.Cl`, the inhibition entry in the data set filed under Sus scrofa was “inactive”. Also, the IC50 in [1] came out at 18.8 nM; with HT-29 [2], 23.4 nM; in the data set with HT-29 [3] it was 31.3 nM; in data set [4], 27.4 nM; in data set [5], 23000 nM. The Activity is 28% in the data set with HT-29 [6] and 15.2% in the data set on HT-29 [7]. Besides, the Ratio in [8] was 1.5; in data set [9] it was 0.9. The outcome with EA.hy 926, in the data set on HT-29 [11], with 1411HP [12], in the data set with 1411HP [13], in the data set with 1411HP [14] and with A2780cisR was Active. Further, the mortality at 24 h in data set [10] came out at 33%.
Regarding `COc1cc(-c2ncn(C)c2-c2ccc3c(c2)c(Cl)cn3C)cc(OC)c1OC`, the inhibition entry in the data set filed under Sus scrofa was “Active”. For the same compound, the IC50 in data set [1] was found to be 20.2 nM; in the data set on HT-29 [2], 15.6 nM; in the data set with HT-29 [3], 26.2 nM; in [4] it was 9.5 nM; in data set [5] it was 11600 nM. In addition, in [9], the Ratio is 0.9. Also, the outcome in the data set on 518A2 was inactive. In addition, the outcome with EA.hy 926, in the data set on Chorioallantoic membrane [15] and in the data set on Chorioallantoic membrane [16] was Active. For the same compound, the mortality at 24 h was determined as 80% in data set [10] and 67% in data set [17].
